Measurements of several laboratories.
Each line is one published result; the experiments were not run side by side.
EGFR del746-750: Epidermal growth factor receptor (EGFR, Homo sapiens, UniProt P00533, del746-750)
EGFR G719C: Epidermal growth factor receptor (EGFR, Homo sapiens, UniProt P00533, G719C)
EGFR A750P/del747-749: Epidermal growth factor receptor (EGFR, Homo sapiens, UniProt P00533, A750P/del747-749)
EGFR del752-759: Epidermal growth factor receptor (EGFR, Homo sapiens, UniProt P00533, del752-759)
EGFR L858R/T790M: Epidermal growth factor receptor (EGFR, Homo sapiens, UniProt P00533, L858R/T790M)
EGFR L861Q: Epidermal growth factor receptor (EGFR, Homo sapiens, UniProt P00533, L861Q)
EGFR L858R: Epidermal growth factor receptor (EGFR, Homo sapiens, UniProt P00533, L858R)
EGFR: Epidermal growth factor receptor (EGFR, Homo sapiens, UniProt P00533)
EGFR G719S: Epidermal growth factor receptor (EGFR, Homo sapiens, UniProt P00533, G719S)

Cc1cnn2ncc(-c3ccnc(N(C)C)n3)c2c1 — remaining binding (EGFR del746-750; binding; 1 µM): 100%
CCC(=N\O)/C(C)=C/c1ccc(F)cc1 — remaining binding (Epidermal growth factor receptor (EGFR, Homo sapiens, UniProt P00533, T790M); cell-free assay; competition with immobilised ligand; 1 µM): 100%
c1cncc(-c2cccc(Nc3nccc(NC4CCCCC4)n3)c2)c1 — remaining binding (EGFR G719C; binding; competition with immobilised ligand; 10 µM): 70%
Cc1nccc(COC(=O)N2C[C@@H]3[C@@H](CNC(=O)c4ccc5[nH]nnc5c4)[C@@H]3C2)n1 — remaining binding (EGFR A750P/del747-749; cell-free assay; competition with immobilised ligand; 1 µM): 71%
O=C(c1ccc(Nc2ncc(Cl)c(-c3ccc(Cl)s3)n2)cc1)N1CCC(N2CCCC2)CC1 — remaining binding (EGFR A750P/del747-749; binding; competition with immobilised ligand; 1 µM): 72%
O=C(Nc1cccnn1)N1CC(C/C=C/c2cncc(Oc3ccc(C(F)(F)F)cn3)n2)C1 — remaining binding (Epidermal growth factor receptor (EGFR, Homo sapiens, UniProt P00533, del747-750/T751S); cell-free assay; competition with immobilised ligand; 1 µM): 100%
COc1cnc(Nc2cccc(S(N)(=O)=O)c2)nc1N1CCN(c2ccccc2)CC1 — remaining binding (EGFR del752-759; binding; competition with immobilised ligand; 1 µM): 94%
O=C(c1ccc(Nc2nccc(-c3cc4ccccc4s3)n2)cc1)N1CCC(N2CCCC2)CC1 — remaining binding (EGFR L858R/T790M; binding; competition with immobilised ligand; 1 µM): 58%
CN1CCN(c2ccc(Nc3nccc(-c4cccc([N+](=O)[O-])c4)n3)cc2C(F)(F)F)CC1 — remaining binding (EGFR L861Q; binding; 10 µM): 96%
C[C@H]1CCN(c2nccc(-c3cnn4ncccc34)n2)C1 — remaining binding (EGFR del746-750; binding; 1 µM): 71%
O=C(c1ccc(Nc2ncc(Cl)c(-c3cc4ccccc4s3)n2)cc1)N1CCC(N2CCCC2)CC1 — remaining binding (EGFR L858R/T790M; binding; competition with immobilised ligand; 1 µM): 64%
COc1ccnn2ncc(-c3ccnc(N(C)C)n3)c12 — remaining binding (EGFR L858R; binding; 1 µM): 100%
C[C@@H]1CN(c2ccc3ncc(-c4ccc5[nH]nc(C6CC6)c5c4)n3n2)C[C@H](C)O1 — remaining binding (EGFR; binding; competition with immobilised ligand; 50 nM): 60%
N#Cc1ccccc1CSc1nnc2c(n1)[nH]c1ccccc12 — remaining binding (EGFR L858R; binding; competition with immobilised ligand; 10 µM): 100%
O=C(NCC1CCOCC1)c1n[nH]cc1NC(=O)c1c(F)cccc1F — remaining binding (EGFR A750P/del747-749; binding; competition with immobilised ligand; 1 µM): 96%
Cc1c(-c2ccccc2)oc2c(C(=O)OCCN3CCCCC3)cccc2c1=O — remaining binding (EGFR; cell-free assay; competition with immobilised ligand; 10 µM): 88%
Cc1cnc(Nc2ccc(C(=O)N3CCC(N4CCCC4)CC3)cc2)nc1-c1cc2ccccc2s1 — remaining binding (EGFR A750P/del747-749; binding; competition with immobilised ligand; 1 µM): 72%
O=C(Nc1c[nH]nc1C(=O)NC1CCNCC1)c1cc(F)cc(F)c1 — remaining binding (EGFR del752-759; binding; competition with immobilised ligand; 1 µM): 100%
O=C(NCCCN1CCOCC1)c1ccc(Nc2nccc(-c3cc4ccccc4s3)n2)cc1 — remaining binding (EGFR A750P/del747-749; binding; competition with immobilised ligand; 1 µM): 100%
C[C@@H](c1cccc(C#N)c1)n1cc(Cl)cc(C(N)=O)c1=N — remaining binding (EGFR del746-750; cell-free assay; competition with immobilised ligand; 1 µM): 93%
Nc1ncc2c(n1)-c1c([nH]c3ccc(C#CC4CC4)cc13)CCCC2 — remaining binding (EGFR L858R/T790M; binding; competition with immobilised ligand; 1 µM): 87%
CNC(=O)[C@@H]1CC[C@@H](n2c(-c3ccc4cnccc4c3)nc3ccc(C(=O)NCc4cccc(C(N)=O)c4)cc32)C1 — remaining binding (EGFR; binding; competition with immobilised ligand; 1 µM): 100%
O=C(NCCCN1CCOCC1)c1ccc(Nc2ncc(Cl)c(-c3ccc(Cl)s3)n2)cc1 — remaining binding (EGFR G719C; binding; competition with immobilised ligand; 1 µM): 100%
CN1CCN(c2ccc(Nc3nccc(-c4ccccc4)n3)cc2C(F)(F)F)CC1 — remaining binding (EGFR G719S; binding; 10 µM): 98%
F[C@@H]1CCN(c2nccc(-c3cnn4ncccc34)n2)C1 — remaining binding (EGFR L858R/T790M; binding; 1 µM): 100%
Cc1nc(N2CC[C@@H](O)C2)ncc1-c1cc(C(F)(F)F)cc2[nH]ncc12 — remaining binding (EGFR G719C; cell-free assay; competition with immobilised ligand; 1 µM): 100%
COc1cnc(Nc2cccc(S(N)(=O)=O)c2)nc1N1CCN(c2ccccc2)C(=O)C1 — remaining binding (EGFR L858R/T790M; binding; competition with immobilised ligand; 1 µM): 72%
CN(C)c1ncc(F)c(-c2cnn3ncccc23)n1 — remaining binding (EGFR L861Q; binding; 1 µM): 100%
COc1cccc(CNC(=O)c2nc3scc(COCc4ccc(C(=O)O)cc4)c3c(=O)[nH]2)c1 — remaining binding (EGFR A750P/del747-749; cell-free assay; competition with immobilised ligand; 1 µM): 76%
COc1ncc2cc3ccccc3nc2c1C#N — remaining binding (EGFR G719S; cell-free assay; competition with immobilised ligand; 5 µM): 95%
CNCc1ccccc1-c1csc([C@H](C)Nc2nc(C)nc3cc(OC)c(OC)cc23)c1 — remaining binding (Epidermal growth factor receptor (EGFR, Homo sapiens, UniProt P00533, del747-752/P753S); cell-free assay; competition with immobilised ligand; 1 µM): 100%
c1cnn2ncc(-c3ccnc(N4CCC45COC5)n3)c2c1 — remaining binding (EGFR L861Q; binding; 1 µM): 96%
CCN1CCN(Cc2ccc(C(=O)Nc3ccc(C)c(Oc4ccc5c(c4)CC(=O)N5)c3)cc2C(F)(F)F)CC1 — remaining binding (EGFR del752-759; binding; competition with immobilised ligand; 1 µM): 100%
N[C@H]1CCN(c2nccc(-c3cnn4ncccc34)n2)C1 — remaining binding (EGFR; binding; 1 µM): 100%
CN(C)C(=O)Cn1cc(-c2nc(C3(c4ccc(-c5cnc(N)nc5)cc4)CC3)no2)cn1 — remaining binding (EGFR L861Q; cell-free assay; competition with immobilised ligand; 1 µM): 100%
